Assay results from ChEMBL document CHEMBL5724801, “EUbOPEN Chemogenomics Library - Multiplex” (2024).
Several values for one entry are separate records, joined by “and”; a condition that tells them apart may be missing. Identical values can stand only once.

Assays:
[1] = test system: U2OS; assay: Multiplex assay against U2OS; assay type: toxicity, cell-based; details: human
How it was run: (§1)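 Tubulin, mitochondrial-mass and membrane-permeability phenotypes are per cents of healthy-nucleus cells. Cells were gated by CellPathfinder machine learning into Hoechst high-intensity objects or normal cells, normal cells into healthy, pyknosed or fragmented nuclei, and pyknosed cells into mitotic or apoptotic. Before that, live cells stained at seeding with Hoechst33342, BioTracker Green Microtubule Cytoskeleton Dye, MitoTracker Red and Annexin V Alexa Fluor 680 were imaged on a CQ1 microscope at 37°C and 5% CO2 after compound addition.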

[2] = test system: HEK-293T; assay: Multiplex assay against HEK293T; assay type: toxicity, cell-based; details: human; how it was run: as §1
[3] = 12 h, 1 µM, compound concentration 1 uM
[4] = 12 h, 10 µM, compound concentration 10 uM
[5] = 24 h, 1 µM, compound concentration 1 uM
[6] = 24 h, 10 µM, compound concentration 10 uM
[7] = 48 h, 1 µM, compound concentration 1 uM
[8] = 48 h, 10 µM, compound concentration 10 uM

CNC[C@H](O)c1ccc(O)c(O)c1 [EPINEPHRINE]
Population Apoptotic (%) [1, 3]: 88% and 80%
Population Fragmented Nuclei (%) [1, 3]: 35% and 17%
Population Healthy Nuclei (%) [1, 3]: 56% and 77%
Population Hoechst High Intensity Objects (%) [1, 3]: 2% and 0%
Population Membrane Permeable-Phenotype (%) [1, 3]: 5% and 7%
Population Mitochondria Different-Phenotype (%) [1, 3]: 1% and 2%
Population Mitotic Cells (%) [1, 3]: 11% and 20%
Population Normal (%) [1, 3]: 97% and 100%
Population Pyknosed Nuclei (%) [1, 3]: 7% and 5%
Population Tubulin-Different-Phenotype (%) [1, 3]: 2% and 4%
Total Cell Count [1, 3]: 229 and 92
Population Apoptotic (%) [1, 4]: 92% and 86%
Population Fragmented Nuclei (%) [1, 4]: 41% and 33%
Population Healthy Nuclei (%) [1, 4]: 45% and 50%
Population Hoechst High Intensity Objects (%) [1, 4]: 6% and 9%
Population Membrane Permeable-Phenotype (%) [1, 4]: 7% and 6%
Population Mitochondria Different-Phenotype (%) [1, 4]: 1% and 2%
Population Mitotic Cells (%) [1, 4]: 8% and 13%
Population Normal (%) [1, 4]: 93% and 90%
Population Pyknosed Nuclei (%) [1, 4]: 13% and 15%
Population Tubulin-Different-Phenotype (%) [1, 4]: 4% and 6%
Total Cell Count [1, 4]: 199 and 105
Population Apoptotic (%) [1, 5]: 84% and 75%
Population Fragmented Nuclei (%) [1, 5]: 28% and 19%
Population Healthy Nuclei (%) [1, 5]: 64% and 68%
Population Hoechst High Intensity Objects (%) [1, 5]: 2%
Population Membrane Permeable-Phenotype (%) [1, 5]: 6% and 7%
Population Mitochondria Different-Phenotype (%) [1, 5]: 1% and 5%
Population Mitotic Cells (%) [1, 5]: 15% and 25%
Population Normal (%) [1, 5]: 97%
Population Pyknosed Nuclei (%) [1, 5]: 7% and 11%
Population Tubulin-Different-Phenotype (%) [1, 5]: 2% and 1%
Total Cell Count [1, 5]: 278 and 105
Population Apoptotic (%) [1, 6]: 94% and 100%
Population Fragmented Nuclei (%) [1, 6]: 39% and 31%
Population Healthy Nuclei (%) [1, 6]: 50% and 45%
Population Hoechst High Intensity Objects (%) [1, 6]: 9% and 11%
Population Membrane Permeable-Phenotype (%) [1, 6]: 11% and 2%
Population Mitochondria Different-Phenotype (%) [1, 6]: 5% and 0%
Population Mitotic Cells (%) [1, 6]: 5% and 0%
Population Normal (%) [1, 6]: 90% and 88%
Population Pyknosed Nuclei (%) [1, 6]: 10% and 22%
Population Tubulin-Different-Phenotype (%) [1, 6]: 6% and 2%
Total Cell Count [1, 6]: 195 and 96
Population Apoptotic (%) [1, 7]: 87% and 92%
Population Fragmented Nuclei (%) [1, 7]: 24% and 18%
Population Healthy Nuclei (%) [1, 7]: 66% and 72%
Population Hoechst High Intensity Objects (%) [1, 7]: 0%
Population Membrane Permeable-Phenotype (%) [1, 7]: 9% and 4%
Population Mitochondria Different-Phenotype (%) [1, 7]: 5% and 3%
Population Mitotic Cells (%) [1, 7]: 12% and 7%
Population Normal (%) [1, 7]: 99%
Population Pyknosed Nuclei (%) [1, 7]: 9%
Population Tubulin-Different-Phenotype (%) [1, 7]: 4% and 2%
Total Cell Count [1, 7]: 333 and 150
Population Apoptotic (%) [1, 8]: 92% and 94%
Population Fragmented Nuclei (%) [1, 8]: 41% and 36%
Population Healthy Nuclei (%) [1, 8]: 44% and 40%
Population Hoechst High Intensity Objects (%) [1, 8]: 10% and 17%
Population Membrane Permeable-Phenotype (%) [1, 8]: 15% and 24%
Population Mitochondria Different-Phenotype (%) [1, 8]: 8% and 13%
Population Mitotic Cells (%) [1, 8]: 7% and 5%
Population Normal (%) [1, 8]: 89% and 82%
Population Pyknosed Nuclei (%) [1, 8]: 14% and 23%
Population Tubulin-Different-Phenotype (%) [1, 8]: 10% and 13%
Total Cell Count [1, 8]: 215 and 87
Population Apoptotic (%) [2, 3]: 20% and 56%
Population Fragmented Nuclei (%) [2, 3]: 6%
Population Healthy Nuclei (%) [2, 3]: 81%
Population Hoechst High Intensity Objects (%) [2, 3]: 7% and 6%
Population Membrane Permeable-Phenotype (%) [2, 3]: 0%
Population Mitochondria Different-Phenotype (%) [2, 3]: 31% and 65%
Population Mitotic Cells (%) [2, 3]: 80% and 43%
Population Normal (%) [2, 3]: 92% and 93%
Population Pyknosed Nuclei (%) [2, 3]: 11%
Population Tubulin-Different-Phenotype (%) [2, 3]: 26% and 27%
Population Apoptotic (%) [2, 4]: 55% and 56%
Population Fragmented Nuclei (%) [2, 4]: 12% and 11%
Population Healthy Nuclei (%) [2, 4]: 75% and 61%
Population Membrane Permeable-Phenotype (%) [2, 4]: 1% and 0%
Population Mitochondria Different-Phenotype (%) [2, 4]: 65% and 62%
Population Mitotic Cells (%) [2, 4]: 44% and 43%
Population Normal (%) [2, 4]: 90% and 59%
Population Pyknosed Nuclei (%) [2, 4]: 11% and 26%
Population Tubulin-Different-Phenotype (%) [2, 4]: 39% and 25%
Population Apoptotic (%) [2, 5]: 19% and 36%
Population Fragmented Nuclei (%) [2, 5]: 9%
Population Healthy Nuclei (%) [2, 5]: 80%
Population Hoechst High Intensity Objects (%) [2, 5]: 5% and 7%
Population Membrane Permeable-Phenotype (%) [2, 5]: 0% and 1%
